Experimental data taken from ChEMBL document CHEMBL1124813, “Synthesis and antiinflammatory activity of novel 12 beta-substituted analogues of betamethasone” (1990).
“And” between values parts separate entries of the source, which are not always exact repeats. Identical values can stand only once.

Experiments:
Format in all cases: functional
[1] = test system: Mus musculus; assay: Topical Antiinflammatory activity was measured in the TPA induced mouse ear edema assay at 300 ugm/mouse.
Method in brief: (§1)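 Mouse ear edema induced by topical TPA at 8.8 nmol/mouse, with the test steroid applied topically to the ear.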

[2] = test system: Mus musculus; assay: Systemic Antiinflammatory activity was measured in the TPA induced mouse ear edema assay at 300 ugm/mouse.
Method in brief: (§2)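 Systemic absorption was assessed by the contralateral ear assay. Ear edema was induced with TPA (8.8 nmol/mouse) and scored on the ear opposite the one receiving the topical corticoid.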

[3] = test system: Mus musculus; assay: ED100 of was measured in the TPA induced mouse ear edema assay.; method in brief: as §1
[4] = test system: Mus musculus; assay: Topical Antiinflammatory activity was measured in the TPA induced mouse ear edema assay at 200 ug/mouse.; method in brief: as §1
[5] = test system: Mus musculus; assay: Systemic Antiinflammatory activity was measured in the TPA induced mouse ear edema assay at 200 ug/mouse.; method in brief: as §2
[6] = test system: Mus musculus; assay: Topical Antiinflammatory activity was measured in the TPA induced mouse ear edema assay at 50 ug/mouse.; method in brief: as §1
[7] = test system: Mus musculus; assay: Systemic Antiinflammatory activity was measured in the TPA induced mouse ear edema assay at 100 ug/mouse.; method in brief: as §2
[8] = species: Mus musculus; assay: Percentage systemic effect to assess the degree of absorption was measured at 200 ug/mouse.
Method in brief: (§3)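 Systemic effect was measured after repeated topical high-dose applications to the mouse ear. Thymic involution was read as loss of thymus weight (n = 6). Adrenal suppression was read as inhibition of the stress-induced rise in plasma cortisol (n = 6).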

[9] = species: Mus musculus; assay: Skin thickness of mouse was measured at 300 ugm/mouse.
[10] = species: Mus musculus; assay: Atrophogenicity potency was observed in mouse at given dose at 300 ugm/mouse.
[11] = test system: Mus musculus; assay: Topical Antiinflammatory activity was measured in the TPA induced mouse ear edema assay at 100 ug/mouse.; method in brief: as §1
[12] = test system: Mus musculus; assay: Systemic Antiinflammatory activity was measured in the TPA induced mouse ear edema assay at 50 ug/mouse; method in brief: as §2
[13] = species: Mus musculus; assay: Percentage systemic effect to assess the degree of absorption was measured at 100 ug/mouse.; method in brief: as §3
[14] = species: Mus musculus; assay: Percentage systemic effect to assess the degree of absorption was measured at 50 ug/mouse; method in brief: as §3
[15] = species: Mus musculus; assay: Atrophogenicity potency was observed in mouse at 200 ug/mouse.
[16] = test system: Mus musculus; assay: Topical Antiinflammatory activity was measured in the TPA induced mouse ear edema assay at 10 ug/mouse.; method in brief: as §1
[17] = test system: Mus musculus; assay: Topical Antiinflammatory activity was measured in the TPA induced mouse ear edema assay at 40 ugm/mouse.; method in brief: as §1
[18] = species: Mus musculus; assay: Skin thickness of mouse was measured at 200 ug/mouse
[19] = species: Mus musculus; assay: Percentage systemic effect to assess the degree of absorption was measured 40 ugm/mouse.; method in brief: as §3
[20] = test system: Mus musculus; assay: Systemic Antiinflammatory activity was measured in the TPA induced mouse ear edema assay at 10 ug/mouse.; method in brief: as §2
[21] = test system: Mus musculus; assay: Systemic Antiinflammatory activity was measured in the TPA induced mouse ear edema assay at 40 ugm/mouse.; method in brief: as §2
[22] = species: Mus musculus; assay: Percentage systemic effect to assess the degree of absorption was measured at 10 ug/mouse.; method in brief: as §3
[23] = species: Mus musculus; assay: Percentage systemic effect to assess the degree of absorption was measured at 50 ug/mouse.; method in brief: as §3
[24] = test system: Mus musculus; assay: Systemic Antiinflammatory activity was measured in the TPA induced mouse ear edema assay at 50 ug/mouse.; method in brief: as §2
[25] = species: Mus musculus; assay: Percentage systemic effect to assess the degree of absorption was measured at 300 ugm/mouse.; method in brief: as §3
[26] = species: Mus musculus; assay: Percentage systemic effect to assess the degree of absorption was measured at 40 ugm/mouse.; method in brief: as §3
[27] = species: Mus musculus; assay: Percentage systemic effect to assess the degree of absorption was measured 75 ug/mouse; method in brief: as §3
[28] = species: Mus musculus; assay: Skin thickness of mouse was measured at 75 ug/mouse
[29] = test system: Mus musculus; assay: Systemic Antiinflammatory activity was measured in the TPA induced mouse ear edema assay at 2.5 ug/mouse; method in brief: as §2
[30] = test system: Mus musculus; assay: Topical Antiinflammatory activity was measured in the TPA induced mouse ear edema assay at 2.5 ug/mouse.; method in brief: as §1
[31] = species: Mus musculus; assay: Atrophogenicity potency was observed in mouse at 75 ug/mouse.
[32] = test system: Mus musculus; assay: Systemic Antiinflammatory activity was measured in the TPA induced mouse ear edema assay at 25 ug/mouse; method in brief: as §2
[33] = test system: Mus musculus; assay: Systemic Antiinflammatory activity was measured in the TPA induced mouse ear edema assay at 75 ug/mouse; method in brief: as §2
[34] = species: Mus musculus; assay: Percentage systemic effect to assess the degree of absorption was measured 25 ug/mouse; method in brief: as §3
[35] = test system: Mus musculus; assay: Topical Antiinflammatory activity was measured in the TPA induced mouse ear edema assay at 75 ug/mouse.; method in brief: as §1
[36] = test system: Mus musculus; assay: Topical Antiinflammatory activity was measured in the TPA induced mouse ear edema assay at 25 ug/mouse.; method in brief: as §1
[37] = species: Mus musculus; assay: Skin thickness of mouse was measured at 75 ug/mouse.
[38] = species: Mus musculus; assay: Percentage systemic effect to assess the degree of absorption was measured at 75 ug/mouse; method in brief: as §3
[39] = species: Mus musculus; assay: Percentage systemic effect to assess the degree of absorption was measured at 2.5 ug/mouse; method in brief: as §3

CCCC(=O)O[C@@H]1[C@H](O)[C@@]2(Br)C(CCC3=CC(=O)C=C[C@@]32C)[C@@H]2C[C@H](C)[C@](OC(=O)CC)(C(=O)COC(=O)CC)[C@@]12C (stereo partly drawn)
Potency [1]: 68%
Potency [2]: 0%

CCC(=O)OCC(=O)[C@@]1(OC(=O)CC)[C@@H](C)C[C@H]2C3CCC4=CC(=O)C=C[C@]4(C)[C@@]3(Cl)[C@@H](O)[C@@H](OC(=O)CC)[C@@]21C (stereo partly drawn)
ED100 [3]: 400 µg
Potency [4]: 71%
Potency [5]: 0%
Potency [6]: 47%
Potency [7]: 0%
Potency [1]: 84%
Systemic effect [8]: 0% and 6%
Skin thickness [9]: 16.5
Potency [2]: 0%
Potency [10]: 0.1%
Potency [11]: 53%
Potency [12]: 0%
Systemic effect [13]: 5%
Systemic effect [14]: 4% and 5%

CCC(=O)OCC(=O)[C@@]1(OC(=O)CC)[C@@H](C)C[C@H]2C3CCC4=CC(=O)C=C[C@]4(C)[C@@]3(Br)[C@@H](O)[C@@H](OC(=O)CC)[C@@]21C (stereo partly drawn)
ED100 [3]: 325 µg
Potency [4]: 70%
Potency [5]: 0%
Potency [6]: 36%
Potency [7]: 0%
Potency [1]: 96%
Systemic effect [8]: 2% and 0%
Potency [2]: 0%
Potency [11]: 45%
Potency [12]: 0%
Systemic effect [13]: 6%
Systemic effect [14]: 2%

CCC(=O)OCC(=O)[C@@]1(OC(=O)CC)[C@@H](C)C[C@H]2C3CCC4=CC(=O)C=C[C@]4(C)[C@@]3(Br)[C@@H](O)[C@@H](OC(=O)c3ccco3)[C@@]21C (stereo partly drawn)
Potency [1]: 69%
Potency [2]: 0%

CCC(=O)OCC(=O)[C@@]1(OC(=O)CC)[C@@H](C)C[C@H]2C3CCC4=CC(=O)C=C[C@]4(C)[C@@]3(Br)[C@@H](O)[C@@H](OC(=O)c3ccccc3)[C@@]21C (stereo partly drawn)
Potency [1]: 84%
Potency [2]: 0%

CCC(=O)OCC(=O)[C@@]1(OC(=O)CC)[C@@H](C)C[C@H]2C3CCC4=CC(=O)C=C[C@]4(C)[C@@]3(Cl)[C@@H](O)[C@@H](O)[C@@]21C (stereo partly drawn)
ED100 [3]: 160 µg
Potency [15]: 15.7%
Potency [16]: 41%
Potency [17]: 67%
Skin thickness [18]: 13.92
Potency [7]: 21%
Systemic effect [19]: 0% and 13%
Potency [20]: 0%
Potency [21]: 5%
Systemic effect [22]: 4% and 2%
Potency [11]: 81%
Systemic effect [13]: 5% and 14%

CCC(=O)OCC(=O)[C@@]1(OC(=O)CC)[C@@H](C)C[C@H]2C3CCC4=CC(=O)C=C[C@]4(C)[C@@]3(Br)[C@@H](O)[C@@H](O)[C@@]21C (stereo partly drawn)
Systemic effect [23]: 7% and 12%
ED100 [3]: 325 µg
Potency [4]: 91%
Potency [5]: 17%
Potency [6]: 57%
Potency [7]: 17%
Potency [1]: 99%
Potency [24]: 16%
Systemic effect [8]: 7% and 15%
Potency [2]: 22%
Potency [11]: 86%
Systemic effect [13]: 0% and 14%
Systemic effect [25]: 7% and 15%

CCC(=O)OCC(=O)[C@@]1(OC(=O)CC)[C@@H](C)C[C@H]2C3CCC4=CC(=O)C=C[C@]4(C)[C@@]3(F)[C@@H](O)[C@@H](OC(=O)CC)[C@@]21C (stereo partly drawn)
ED100 [3]: 400 µg
Potency [16]: 21%
Potency [4]: 77%
Potency [17]: 50%
Potency [5]: 0%
Systemic effect [26]: 1% and 6%
Potency [7]: 0%
Potency [20]: 0%
Potency [21]: 0%
Systemic effect [22]: 0%
Potency [11]: 69%
Systemic effect [13]: 4% and 0%

CCC(=O)OCC(=O)[C@@]1(OC(=O)CC)[C@@H](C)C[C@H]2C3CCC4=CC(=O)C=C[C@]4(C)[C@@]3(Br)[C@@H](O)[C@@H](OC(=O)CC(C)C)[C@@]21C (stereo partly drawn)
Potency [1]: 54%
Potency [2]: 0%

CCC(=O)OCC(=O)[C@@]1(OC(=O)CC)[C@@H](C)C[C@H]2C3CCC4=CC(=O)C=C[C@]4(C)[C@@]3(F)[C@@H](O)[C@@H](O)[C@@]21C (stereo partly drawn)
ED100 [3]: 140 µg
Potency [16]: 46%
Potency [17]: 60%
Potency [7]: 19%
Systemic effect [19]: 13% and 10%
Potency [20]: 7%
Potency [21]: 11%
Systemic effect [22]: 9% and 1%
Potency [11]: 82%
Systemic effect [13]: 21% and 30%

CCC(=O)OCC(=O)[C@@]1(OC(=O)CC)[C@@H](C)C[C@H]2[C@@H]3CCC4=CC(=O)C=C[C@]4(C)[C@@]3(Cl)[C@@H](O)C[C@@]21C [BECLOMETHASONE DIPROPIONATE]
Systemic effect [27]: 67% and 36%
Skin thickness [28]: 8.12
ED100 [3]: 110 µg
Potency [29]: 12%
Potency [30]: 60%
Potency [31]: 51%
Potency [32]: 40%
Potency [33]: 52%
Systemic effect [34]: 52% and 32%
Potency [35]: 93%
Potency [36]: 78%

CCC(=O)OCC(=O)[C@@]1(OC(=O)CC)[C@@H](C)C[C@H]2[C@@H]3CCC4=CC(=O)C=C[C@]4(C)[C@@]3(F)[C@@H](O)C[C@@]21C [BETAMETHASONE DIPROPIONATE]
Skin thickness [37]: 9.39
ED100 [3]: 110 µg
Potency [29]: 27%
Potency [30]: 59%
Potency [31]: 43%
Potency [32]: 30%
Systemic effect [38]: 87% and 37%
Systemic effect [39]: 30% and 12%
Potency [33]: 72%
Potency [35]: 93%
Potency [36]: 76%
